Reference: ChEMBL document CHEMBL1142672 (J Med Chem, 2005)
Calls of active or inactive are those of the source. The rule behind the calls is not given here.

Columns and labels:
[1] = target: T1, 3',5'-cyclic-AMP phosphodiesterase 4D (Homo sapiens, UniProt Q08499); assay: Inhibition of [3H]cAMP binding to recombinant human Phosphodiesterase 4DE (PDE4DE) in baculovirus expression system
[2] = target: 3',5'-cyclic-AMP phosphodiesterase 4B (Homo sapiens, UniProt Q07343); assay: Inhibition of [3H]cAMP binding to recombinant human Phosphodiesterase 4BL (PDE4BL) in baculovirus expression system
Chain of 3',5'-cyclic-AMP phosphodiesterase 4B (Q07343 whole entry): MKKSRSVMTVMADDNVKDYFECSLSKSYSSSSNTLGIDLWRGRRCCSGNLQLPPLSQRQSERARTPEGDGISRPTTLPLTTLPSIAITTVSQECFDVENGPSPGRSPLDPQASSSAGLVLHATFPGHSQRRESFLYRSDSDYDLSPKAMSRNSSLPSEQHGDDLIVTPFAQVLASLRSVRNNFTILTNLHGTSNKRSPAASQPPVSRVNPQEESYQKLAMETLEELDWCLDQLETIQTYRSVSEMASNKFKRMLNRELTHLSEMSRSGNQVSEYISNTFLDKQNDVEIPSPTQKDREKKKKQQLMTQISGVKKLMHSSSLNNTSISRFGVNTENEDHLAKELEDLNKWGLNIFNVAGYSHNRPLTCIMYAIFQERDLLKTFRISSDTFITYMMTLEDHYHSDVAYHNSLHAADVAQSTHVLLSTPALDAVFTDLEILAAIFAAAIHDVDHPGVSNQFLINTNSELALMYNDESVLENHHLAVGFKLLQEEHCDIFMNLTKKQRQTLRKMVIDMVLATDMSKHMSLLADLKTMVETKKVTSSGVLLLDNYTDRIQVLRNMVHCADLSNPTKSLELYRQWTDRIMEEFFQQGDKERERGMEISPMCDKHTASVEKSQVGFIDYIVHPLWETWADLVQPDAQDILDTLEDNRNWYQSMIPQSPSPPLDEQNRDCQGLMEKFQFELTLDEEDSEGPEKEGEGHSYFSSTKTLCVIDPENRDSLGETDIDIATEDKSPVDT

[3] = target: cGMP-specific 3',5'-cyclic phosphodiesterase (Homo sapiens) (UniProt O76074); assay: Inhibition of [3H]cGMP binding to human Phosphodiesterase 5 at 30 uM; Inactive
[4] = target: 3',5'-cyclic-AMP phosphodiesterase 4A (Homo sapiens, UniProt P27815); assay: Inhibition of [3H]cAMP binding to recombinant human Phosphodiesterase 4AL (PDE4AL) in baculovirus expression system
Chain of 3',5'-cyclic-AMP phosphodiesterase 4A (P27815 whole entry): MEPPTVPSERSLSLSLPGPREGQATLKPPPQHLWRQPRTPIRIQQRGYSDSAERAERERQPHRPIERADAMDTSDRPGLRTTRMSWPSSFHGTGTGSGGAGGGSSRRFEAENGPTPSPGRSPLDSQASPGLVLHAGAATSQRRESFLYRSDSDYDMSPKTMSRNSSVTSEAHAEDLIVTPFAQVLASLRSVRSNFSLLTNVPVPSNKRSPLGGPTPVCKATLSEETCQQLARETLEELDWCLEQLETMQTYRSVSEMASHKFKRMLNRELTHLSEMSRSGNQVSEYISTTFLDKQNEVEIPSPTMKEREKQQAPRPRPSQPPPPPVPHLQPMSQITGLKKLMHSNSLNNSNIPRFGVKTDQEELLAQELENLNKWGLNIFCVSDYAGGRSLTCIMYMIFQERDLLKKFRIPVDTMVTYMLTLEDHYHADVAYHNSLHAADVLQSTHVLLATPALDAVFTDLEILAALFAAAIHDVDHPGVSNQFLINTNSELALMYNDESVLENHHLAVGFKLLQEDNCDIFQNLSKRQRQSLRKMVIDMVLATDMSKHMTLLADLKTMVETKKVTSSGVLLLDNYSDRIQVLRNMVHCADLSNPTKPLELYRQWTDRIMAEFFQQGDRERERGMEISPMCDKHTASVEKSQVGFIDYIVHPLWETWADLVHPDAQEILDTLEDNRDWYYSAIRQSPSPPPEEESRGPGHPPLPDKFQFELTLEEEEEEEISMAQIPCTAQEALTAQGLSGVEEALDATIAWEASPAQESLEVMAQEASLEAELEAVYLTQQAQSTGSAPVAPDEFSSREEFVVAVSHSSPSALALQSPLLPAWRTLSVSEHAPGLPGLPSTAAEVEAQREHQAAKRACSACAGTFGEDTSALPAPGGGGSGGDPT

[5] = target: T1, 3',5'-cyclic-AMP phosphodiesterase 4D; assay: Inhibition of [3H]cAMP binding to recombinant human Phosphodiesterase 4D5 (PDE4D5) in baculovirus expression system
[6] = target: Phosphodiesterase 4 (Homo sapiens, UniProt P27815+Q08499+Q07343+Q08493); assay: Inhibition of [3H]cAMP binding to human lung Phosphodiesterase 4; type: protein assay
[7] = target: Phosphodiesterase 3 (Homo sapiens) (UniProt Q14432+Q13370); assay: Inhibition of [3H]cAMP binding to human phosphodiesterase 3 at 30 uM; Inactive; type: protein assay
Summary of the method: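 Enzyme isolated from freshly collected human platelets. [3H]cAMP SPA kit assay, substrate at 200 nM (near Km under assay conditions). Compounds tested at 30 µM.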

[8] = target: T1, 3',5'-cyclic-AMP phosphodiesterase 4D; assay: Inhibition of [3H]cAMP binding to recombinant human Phosphodiesterase 4D3 (PDE4D3) in baculovirus expression system

T1 sequence (Q08499 whole entry): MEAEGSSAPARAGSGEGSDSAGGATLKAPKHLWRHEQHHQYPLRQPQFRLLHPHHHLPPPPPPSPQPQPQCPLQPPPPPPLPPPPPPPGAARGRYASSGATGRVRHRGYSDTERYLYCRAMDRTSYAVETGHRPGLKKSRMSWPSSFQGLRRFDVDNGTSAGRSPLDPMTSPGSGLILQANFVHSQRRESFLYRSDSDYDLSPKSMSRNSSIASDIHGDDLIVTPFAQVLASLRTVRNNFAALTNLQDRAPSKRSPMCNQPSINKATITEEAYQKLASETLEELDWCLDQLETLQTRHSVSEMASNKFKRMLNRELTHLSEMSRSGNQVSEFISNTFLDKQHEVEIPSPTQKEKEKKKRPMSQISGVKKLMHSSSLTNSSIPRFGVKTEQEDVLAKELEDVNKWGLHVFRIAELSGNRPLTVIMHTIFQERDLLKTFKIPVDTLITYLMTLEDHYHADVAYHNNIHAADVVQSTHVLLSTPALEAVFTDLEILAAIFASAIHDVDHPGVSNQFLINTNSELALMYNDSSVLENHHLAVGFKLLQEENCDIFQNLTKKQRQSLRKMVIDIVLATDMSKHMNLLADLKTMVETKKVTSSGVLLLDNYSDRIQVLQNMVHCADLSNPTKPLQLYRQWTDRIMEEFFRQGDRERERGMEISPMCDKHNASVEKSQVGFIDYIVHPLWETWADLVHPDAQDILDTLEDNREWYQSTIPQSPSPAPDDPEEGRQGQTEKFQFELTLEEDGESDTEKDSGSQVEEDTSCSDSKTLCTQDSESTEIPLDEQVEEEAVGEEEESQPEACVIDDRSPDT

Compound | Ki [1] | Ki [2] | Effect [3] | Ki [4] | Ki [5] | Ki [6] | Effect [7] | Ki [8]
CCNc1ncn(Cc2ccc(OC)c(OC3CCCC3)c2)c2nc(C(C)C)nc1-2 | 2890 nM | 270 nM | inactive | 3900 nM | 141 nM | 436 nM | inactive | 172 nM
COc1ccc(Cn2cnc(N)c3nc(C(C)(C)COc4ccc(C(=O)O)cc4)nc2-3)cc1OC1CCCC1 | > 50000 nM | > 50000 nM | inactive | > 50000 nM | > 50000 nM | 5230 nM | inactive | 4300 nM
COC(=O)c1ccc(OCC(C)(C)c2nc3c(N)ncn(Cc4ccc(OC)c(OC5CCCC5)c4)c-3n2)cc1 | 246 nM | 5.2 nM | inactive | 103 nM | 5.5 nM | 9.3 nM | inactive | 3 nM
COc1cccc(OC[C@H](C)c2nc3c(N)ncn(Cc4ccc(OC)c(OC5CCCC5)c4)c-3n2)c1 | 5050 nM | 430 nM | inactive | 5200 nM | 322 nM | 1470 nM | inactive | 493 nM
COc1ccc(Cn2cnc(N)c3nc(C(C)(C)COc4ccc(C(N)=O)cc4)nc2-3)cc1OC1CCCC1 | 312 nM | 7.6 nM | inactive | 155 nM | 4.9 nM | 25 nM | inactive | 8 nM
CC1CC(=O)NN=C1c1ccc(-n2ccnc2)cc1 (stereo not given) [CI-930] | > 50000 nM | > 50000 nM | – | > 50000 nM | > 50000 nM | – | – | > 50000 nM
